Sampled rows, rich in hits. Any-hit rate of the full collection: about 4.9%.
NPY Y1 blocker: NPY-Y1 (human) receptor antagonism; HEK293-CNG Y1 cells, membrane potential fluorescence; NPY at EC95, then isoproterenol; 200,000 tested, 1% active; inhibition, % at 3.6 µM; P25929;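 active = inhibition above the campaign mean inhibition of all tested compounds plus 3 SD, cut at about 20% in these data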;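 note: 0% = DMSO wells given NPY plus isoproterenol and 100% = isoproterenol alone without NPY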
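Benchmarks – high control isoproterenol alone, low control NPY with isoproterenol · Material – HEK293 Y1/CNG channel cell line · Times – dye 3 h, compound 60 min room temperature, stimulation 45 min · Probe or stimulus – NPY (25 nM), isoproterenol (1 µM), Ro 20-1724 (25 µM) · Evaluation – % inhibition of NPY effect · Signal – fluorescence, membrane potential probe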
RAM inhibit: blocks the yeast RAM network | AID 868 | 190,000 tested, 1.8% active | inhibition, % at 50 µM | S. cerevisiae dse1pr::URA3 reporter, 5-FOA growth OD615, 2 d; analog-sensitive cbk1-as2 kinase mutant strain;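 active = inhibition above a set limit, 3 SD over mean compound inhibition, cut at about 8.4% in these data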;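 note: 0% = DMSO-only wells with no growth and 100% = 10 µM 1-NA-PP1 full growth; inhibition rescues growth on 5-FOA so higher OD means more RAM inhibition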
WT yeast gro inh: growth inhibition of WT yeast, mitochondrial fusion screen | mitochondrial fusion phenotypic screen, WT strain | AID 1362 | inhibition, % at 10 µM | 190,000 tested, 2.1% active; in the data active = inhibition above about 58%; tested in S. cerevisiae
NPY-Y2 PAM-ag: potentiators or agonists of human neuropeptide Y receptor Y2; P49146; cells expressing NPY-Y2, potentiator/agonist read-out; activation, % at 3.6 µM; 220,000 tested, 0.45% active; in the data active = activation above about 27%;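 note: cells stimulated with NPY near EC25 plus isoproterenol at EC100; 0% = vehicle plus submaximal agonist and 100% = vehicle plus saturating agonist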
Target sequence (P49146 whole entry, looked up): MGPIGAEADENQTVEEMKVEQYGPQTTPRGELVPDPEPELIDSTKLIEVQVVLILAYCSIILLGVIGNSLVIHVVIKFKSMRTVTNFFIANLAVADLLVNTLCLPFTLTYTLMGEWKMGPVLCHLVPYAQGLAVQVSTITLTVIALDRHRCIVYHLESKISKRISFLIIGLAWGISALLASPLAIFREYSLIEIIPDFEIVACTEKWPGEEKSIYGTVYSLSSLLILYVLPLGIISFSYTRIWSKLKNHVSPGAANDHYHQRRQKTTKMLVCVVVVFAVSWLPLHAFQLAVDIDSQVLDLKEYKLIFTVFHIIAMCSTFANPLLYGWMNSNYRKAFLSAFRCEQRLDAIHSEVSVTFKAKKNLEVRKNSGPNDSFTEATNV
NPY-Y2 antag: blocks the human neuropeptide Y Y2 receptor | P49146 | NPY-Y2 expressing cells, antagonist mode | inhibition, % at 2.7 µM | 140,000 tested, 0.99% active | AID 793; in the data active = inhibition above about 17%;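 note: 0% = vehicle with agonist challenge and 100% = reference antagonist with challenge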
NPY-Y1 PAM-ag: human NPY-Y1 potentiation or agonism, primary screen; activation, % at 3.6 µM; NPY-Y1 expressing cells, potentiator/agonist activation; 220,000 tested, 0.37% active; P25929; in the data active = activation above about 33%, passing the limit was not always enough;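 note: cells stimulated with NPY at EC10 then isoproterenol at EC100; 0% = low agonist plus stimulus and 100% = saturating agonist plus stimulus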
An asterisk follows results filed as active; . = not tested or not shown.

SMILES | NPY Y1 blocker | RAM inhibit | WT yeast gro inh | NPY-Y2 PAM-ag | NPY-Y2 antag | NPY-Y1 PAM-ag
O=C(CSCC(=O)Nc1ccc2ccccc2c1)NCc1ccccc1 | 11 | 4 | 11 | -18 | 7 | -30
COC(=O)c1[nH]c2cc(C)ccc2c1NC(=O)CN1CCN(C(=O)c2ccco2)CC1 | -2 | 0 | -6 | -2 | 4 | -22
COc1ccccc1/C=C(\NC(=O)c1ccc(OC)c(OC)c1)C(=O)Nc1ccc([N+](=O)[O-])cc1 | 4 | 8.5* | 5 | 5 | 2 | -34
NC(=O)c1ccc(N2CCCCC2)c(N2C(=O)C3CC=CCC3C2=O)c1 (configuration not stated) | 1 | 1 | 84* | 3 | -2 | -17
CC(C)C(=O)Nc1nnc(SCC(=O)NCc2cccs2)s1 | 6 | 1 | 77* | 3 | 1 | 2
Cn1ccnc1C1CCCCN1Cc1nc(Cc2cccc(C(F)(F)F)c2)no1 (configuration not stated) | 8 | 2 | 16 | -9 | . | -8
Cc1ccc(NC(=O)COC(=O)CN2C(=O)COc3ccccc32)cc1 | -4 | 2 | 0 | 6 | -1 | -27
N=C1/C(=C/c2cccn2-c2ccc([N+](=O)[O-])cc2)C(=O)N=C2SC=CN12 | 6 | 10* | -11 | 5 | -1 | 14
COc1ccc(-n2c(C)cc(/C=C/c3nc(O)c([N+](=O)[O-])c(=O)[nH]3)c2C)cc1 | 6 | 6 | -5 | 1 | . | -1
Cn1c(N/N=C/c2cccs2)nc2c1c(=O)n(Cc1ccccc1)c(=O)n2C | 2 | 3 | -13 | 7 | 0 | -22
O=C(CCc1ccccc1)Nc1nnc(-c2ccc3c(c2)CCCC3)o1 | 11 | 1 | 66* | -3 | 9 | 14
CN(CC(O)CON=C1c2ccccc2-c2ccccc21)S(=O)(=O)c1ccc(Br)cc1 (configuration not stated) | 10 | 9.3* | 46 | -5 | 2 | 9
CCCc1ccc(-c2cc(C(=O)NC3=NCCS3)c3ccccc3n2)cc1 | 8 | 3 | 80* | 0 | -4 | -6
CC(Oc1ccc(Cl)cc1Cl)c1ccnc2nc(N3CCOCC3)nn12 (configuration not stated) | -2 | -2 | 75* | 5 | . | 15
COc1ccccc1C(=O)C1CCCN(C(=O)CCC(=O)c2ccccc2)C1 (configuration not stated) | -3 | 2 | 4 | -23 | . | -9
Nc1nn(-c2cccc(F)n2)cc1-c1ccc(Cl)cc1 | 1 | 1 | 18 | 8 | . | 1
COc1ccc(-c2cc(C)nc(SCC(=O)c3cccc([N+](=O)[O-])c3)n2)cc1 | 10 | 4 | -12 | -25 | 4 | -18
Cc1cccc(NC2=C/C(=N/S(=O)(=O)c3cccs3)c3ccccc3C2=O)c1 | -3 | 6 | 20 | -13 | -9 | -30
CCCCn1c(=NC(=O)c2ccco2)c(C(=O)OCC)cc2c(=O)n3ccccc3nc21 | 0 | 3 | 3 | 8 | 6 | 16
CCc1ccc(NC(=S)N2CCCCCCC2)cc1 | 0 | 0 | 64* | 3 | . | 8
NNC(=O)CN1C(c2ccc(Br)cc2)=Nc2ccc(Br)cc2C1c1ccccc1 (configuration not stated) | 6 | 2 | 43 | -3 | 2 | -6
CCOC(=O)[C@@H]1C(c2c(OC)cc(OC)cc2OC)=NO[C@@H]1C(=O)OCC | -7 | 2 | -3 | 33* | 0 | 69*
CCCCOCCCNC(=O)c1ccc(NC(C)=O)cc1 | 7 | 9.3* | 10 | -11 | 0 | 5
O=C(COc1ccc2ccccc2c1CN1CCOCC1)N1CCc2ccccc21 | 22* | 1 | 7 | 26 | 28* | 16
Cn1cccc1/C=N/n1c(-c2ccc(Cl)cc2)n[nH]c1=S | 3 | 4 | 10 | 1 | 3 | 14
SMILES | NPY Y1 blocker | RAM inhibit | WT yeast gro inh | NPY-Y2 PAM-ag | NPY-Y2 antag | NPY-Y1 PAM-ag
COc1ccc(S(=O)(=O)N2C3CCC2CC(NC(=O)C2CC2)C3)cc1 (configuration not stated) | -14 | 5 | . | 8 | -1 | 2
Cc1cccc(CSC2=NCCN2C(=O)c2ccc(S(=O)(=O)N(C)C)cc2)c1 | 5 | 1 | 0 | -5 | . | 16
CCOC(=O)c1cc(-c2ccccc2)sc1NC(=O)C(C)Sc1nnnn1C (configuration not stated) | -1 | 5 | 23 | -1 | -2 | -19
O=C1OCCN1C(=O)[C@H]1[C@H](c2ccc([N+](=O)[O-])cc2)C(c2cccc(Cl)c2)=NN1c1ccccc1 | -7 | 6 | 18 | 31* | -1 | 29
CCOC(=O)C1=C(C)NC(C)=C(C(=O)OC)C1c1cccc(Cl)c1Cl (configuration not stated) | -3 | 1 | 64* | -3 | 3 | -14
CC1CCCN(c2ccc(C(=O)NCc3ccc4c(c3)OCO4)cc2[N+](=O)[O-])C1 (configuration not stated) | 0 | 8.5* | 34 | -15 | 8 | -19
O=C(Oc1c(Br)cc([N+](=O)[O-])cc1Br)c1cccnc1 | 6 | -1 | -6 | 4 | 6 | -10
CCCN1C(=O)/C(=C/c2c(NCCCOC(C)C)nc3c(C)cccn3c2=O)SC1=S | 3 | 9.4* | -5 | -3 | 2 | -9
O=c1[nH]c(-c2ccccn2)nc2sc(-c3ccccc3)cc12 | 0 | 7 | 76* | -9 | . | 1
Cc1nc2ccc(S(=O)(=O)N(C)CC(=O)N3CCc4ccccc43)cc2s1 | 12 | -2 | -20 | -10 | 2 | -23
CC(=O)C1=C(C)NC(SCC(=O)c2ccc(F)cc2)=C(C#N)C1c1ccco1 (configuration not stated) | -8 | 6 | 16 | -12 | 3 | -20
Cc1ccc(-c2nc(N)sc2-c2ccccc2)cc1C | -10 | -1 | 73* | 22 | 1 | 31
CN1CCN(c2nc(-c3cccnc3)nc3ccccc23)CC1 | 2 | 2 | 94* | 10 | 1 | -19
Cc1nn(-c2ccccn2)c2nc(-c3cccs3)cc(C(=O)NCc3ccco3)c12 | 17 | 4 | 8 | -2 | 4 | 3
Cc1cc(C)nc(N2CCC(C(=O)NCCc3ccc(F)cc3)CC2)n1 | -8 | -1 | 69* | 5 | -1 | -15
Cc1cc(N/N=C/c2ccccc2O)nc(-c2ccccc2O)n1 | -3 | 2 | 69* | 0 | -3 | 9
COC(=O)c1cc(=O)n(Cc2ccc3c(c2)OCO3)c(=Nc2ccc(F)cc2)s1 | -3 | 4 | 12 | -10 | 4 | -9
CCOc1ccccc1NC(=O)C(NCC1CCCCC1)c1ccccc1 (configuration not stated) | 11 | -1 | 74* | -2 | . | 2
CCc1ccc(-c2cc(N)n(-c3ccccc3)n2)cc1 | -5 | 2 | 17 | -13 | . | -1
Cc1nc2ccc(NC(=O)COc3cccc(F)c3)cc2s1 | 2 | 6 | 51 | -8 | . | -26
CCn1cc(Cl)c(C(=O)N2N=C3/C(=C/c4cccs4)CCCC3C2c2cccs2)n1 (configuration not stated) | 0 | 10* | 37 | -7 | 3 | -4
CCCCNC(=O)Nc1ccc(Br)cn1 | 4 | 1 | 7 | 20 | 2 | 0
CCOC(=O)Cn1c(=O)c(-c2cc(Br)ccc2N)nc2ccccc21 | . | . | . | 5 | . | -5
COc1cccc(-c2nc(=S)c3c(o2)CCCC3)c1 | -5 | -1 | 68* | -4 | . | -30

High-throughput results deposited in PubChem by several laboratories.
